# Measurements: ChEMBL document CHEMBL5247599, “New β-arylchalcogeno amines with procognitive properties targeting Carbonic Anhydrases and Monoamine Oxidases” (Eur J Med Chem, 2022)
# Activity calls are given as the source filed them. The calls are words filed in the database; no cut-off is given here.
# Columns and labels:
# [1] = target: Carbonic anhydrase 6 (Homo sapiens) (UniProt P23280); experiment: Binding affinity to human CA6 by phenol red dye based stopped flow CO2 hydration assay
# Method in brief: (§1)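 Purified recombinant human CA isoforms. CA-catalysed CO2 hydration was followed by stopped-flow with phenol red at 557 nm, taking initial rates over 10–100 s from at least six traces of the first 5–10% of reaction. Uncatalysed rates were subtracted. Activator stocks were 0.1 mM in deionised water, diluted down to 0.1 nM in assay buffer. K_A came from non-linear least-squares Michaelis–Menten fitting.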
# [2] = Toxicity in overnight fasted C57Bl6 mouse assessed as reduction in food intake at 50 nmol/uL administered directly into lateral ventricle measured for 2 hrs; conditions: in vivo, icv_or_intrathecal
# Method in brief: (§2)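 Overnight-fasted male C57Bl6 mice received a lateral-ventricle infusion. Food was presented 30 min later, and intake was recorded at 0.5 h intervals over 2 h as cumulative consumption corrected for body weight; n = 8–9 per group.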
# [3] = target: Carbonic anhydrase 9 (Homo sapiens) (UniProt Q16790); experiment: Binding affinity to human CA9 by phenol red dye based stopped flow CO2 hydration assay; method in brief: as §1
# [4] = target: Carbonic anhydrase 4 (Homo sapiens) (UniProt P22748); experiment: Binding affinity to human CA4 by phenol red dye based stopped flow CO2 hydration assay; conditions: filed as activator; method in brief: as §1
# Carbonic anhydrase 4 (Homo sapiens), sequence (P22748 whole entry): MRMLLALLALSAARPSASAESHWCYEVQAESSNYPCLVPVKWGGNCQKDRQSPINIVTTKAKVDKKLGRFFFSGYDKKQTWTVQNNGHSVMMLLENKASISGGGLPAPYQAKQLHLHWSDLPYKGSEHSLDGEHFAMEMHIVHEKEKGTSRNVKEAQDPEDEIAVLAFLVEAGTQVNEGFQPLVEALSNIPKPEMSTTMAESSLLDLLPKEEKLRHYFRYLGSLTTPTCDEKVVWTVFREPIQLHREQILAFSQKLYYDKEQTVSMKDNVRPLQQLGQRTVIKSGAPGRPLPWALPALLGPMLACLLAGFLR
# [5] = target: Carbonic anhydrase 13 (Homo sapiens) (UniProt Q8N1Q1); experiment: Binding affinity to human CA13 by phenol red dye based stopped flow CO2 hydration assay; conditions: filed as activator; method in brief: as §1
# Carbonic anhydrase 13 (Homo sapiens), sequence (Q8N1Q1 whole entry, looked up): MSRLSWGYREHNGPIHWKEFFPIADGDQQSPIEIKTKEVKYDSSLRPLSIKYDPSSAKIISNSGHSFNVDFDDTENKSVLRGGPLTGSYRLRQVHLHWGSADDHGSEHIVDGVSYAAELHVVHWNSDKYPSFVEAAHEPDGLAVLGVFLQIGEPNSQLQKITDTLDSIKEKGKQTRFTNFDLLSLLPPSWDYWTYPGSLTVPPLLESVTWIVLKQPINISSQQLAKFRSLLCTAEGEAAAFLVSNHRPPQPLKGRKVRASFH
# [6] = target: Carbonic anhydrase 2 (Homo sapiens) (UniProt P00918); experiment: Binding affinity to human CA2 by phenol red dye based stopped flow CO2 hydration assay; method in brief: as §1
# [7] = Toxicity in C57Bl6 mouse assessed as reduction in distance travel at 50 nmol/uL administered directly into lateral ventricle by open field test; conditions: in vivo, icv_or_intrathecal
# Method in brief: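 Cannulated adult male C57Bl6 mice were placed in a 60×70 cm open-field arena 30 min after a 5 µL lateral-ventricle infusion. Total distance travelled over a 5-min session was recorded by overhead video tracking.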
# [8] = target: Carbonic anhydrase 5B, mitochondrial (Homo sapiens) (UniProt Q9Y2D0); experiment: Binding affinity to human CA5b by phenol red dye based stopped flow CO2 hydration assay; conditions: filed as activator; method in brief: as §1
# Carbonic anhydrase 5B, mitochondrial (Homo sapiens), sequence (Q9Y2D0 whole entry): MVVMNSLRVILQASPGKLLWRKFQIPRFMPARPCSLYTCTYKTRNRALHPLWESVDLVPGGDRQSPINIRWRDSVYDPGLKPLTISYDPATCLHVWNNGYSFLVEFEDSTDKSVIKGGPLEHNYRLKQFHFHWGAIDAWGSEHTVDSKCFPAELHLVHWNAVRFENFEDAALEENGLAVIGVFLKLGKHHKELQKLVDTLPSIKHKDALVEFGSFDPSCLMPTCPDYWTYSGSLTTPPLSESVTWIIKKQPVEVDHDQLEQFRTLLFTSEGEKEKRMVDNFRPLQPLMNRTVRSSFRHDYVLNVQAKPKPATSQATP
# [9] = target: Carbonic anhydrase 12 (Homo sapiens) (UniProt O43570); experiment: Binding affinity to human CA12 by phenol red dye based stopped flow CO2 hydration assay; conditions: filed as activator; method in brief: as §1
# Carbonic anhydrase 12 (Homo sapiens), sequence (O43570 whole entry): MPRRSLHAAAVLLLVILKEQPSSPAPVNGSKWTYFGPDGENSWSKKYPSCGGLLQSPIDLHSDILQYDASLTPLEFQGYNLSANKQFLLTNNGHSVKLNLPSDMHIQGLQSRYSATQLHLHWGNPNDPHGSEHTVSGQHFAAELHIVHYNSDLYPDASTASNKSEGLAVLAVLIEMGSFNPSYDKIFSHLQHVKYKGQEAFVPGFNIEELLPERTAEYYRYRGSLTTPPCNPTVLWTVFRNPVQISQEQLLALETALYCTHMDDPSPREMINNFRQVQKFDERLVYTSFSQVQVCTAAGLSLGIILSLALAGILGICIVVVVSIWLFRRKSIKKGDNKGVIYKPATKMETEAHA
# [10] = target: Carbonic anhydrase 5A, mitochondrial (Homo sapiens) (UniProt P35218); experiment: Binding affinity to human CA5a by phenol red dye based stopped flow CO2 hydration assay; conditions: filed as activator; method in brief: as §1
# Carbonic anhydrase 5A, mitochondrial (Homo sapiens), sequence (P35218 whole entry): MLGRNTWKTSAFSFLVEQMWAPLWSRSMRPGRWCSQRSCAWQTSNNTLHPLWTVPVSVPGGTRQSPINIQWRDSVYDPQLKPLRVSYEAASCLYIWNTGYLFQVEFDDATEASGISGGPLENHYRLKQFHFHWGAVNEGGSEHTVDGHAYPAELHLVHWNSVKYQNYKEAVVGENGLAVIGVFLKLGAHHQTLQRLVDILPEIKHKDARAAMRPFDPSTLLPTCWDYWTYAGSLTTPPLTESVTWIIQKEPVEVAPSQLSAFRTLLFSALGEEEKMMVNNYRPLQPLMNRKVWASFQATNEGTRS
# [11] = target: Carbonic anhydrase 1 (Homo sapiens) (UniProt P00915); experiment: Binding affinity to human CA1 by phenol red dye based stopped flow CO2 hydration assay; method in brief: as §1
# Carbonic anhydrase 1 (Homo sapiens), sequence (P00915 2-261 limits assumed): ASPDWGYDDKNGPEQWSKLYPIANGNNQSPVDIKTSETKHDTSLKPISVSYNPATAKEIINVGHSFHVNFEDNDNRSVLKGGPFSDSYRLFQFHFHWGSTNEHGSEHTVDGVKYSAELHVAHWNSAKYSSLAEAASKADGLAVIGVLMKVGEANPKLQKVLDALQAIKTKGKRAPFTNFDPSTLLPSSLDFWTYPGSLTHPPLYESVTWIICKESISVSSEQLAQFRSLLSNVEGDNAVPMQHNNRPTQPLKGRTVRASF
# [12] = Toxicity in overnight fasted C57Bl6 mouse assessed as reduction in food intake at 50 nmol/uL administered directly into lateral ventricle measured for 30 mins; conditions: in vivo, icv_or_intrathecal, 0.5 h; method in brief: as §2
# [13] = target: Carbonic anhydrase 3 (Homo sapiens) (UniProt P07451); experiment: Binding affinity to human CA3 by phenol red dye based stopped flow CO2 hydration assay; conditions: filed as activator; method in brief: as §1
# Carbonic anhydrase 3 (Homo sapiens), sequence (P07451 whole entry): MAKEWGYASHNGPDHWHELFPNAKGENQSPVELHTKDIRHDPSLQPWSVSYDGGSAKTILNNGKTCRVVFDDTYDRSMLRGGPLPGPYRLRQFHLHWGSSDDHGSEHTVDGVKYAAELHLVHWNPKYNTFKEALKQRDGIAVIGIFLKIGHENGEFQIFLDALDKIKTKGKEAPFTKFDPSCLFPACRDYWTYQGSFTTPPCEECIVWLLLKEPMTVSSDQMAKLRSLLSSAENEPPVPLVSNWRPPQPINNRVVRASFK
# [14] = target: Carbonic anhydrase 14 (Homo sapiens) (UniProt Q9ULX7); experiment: Binding affinity to human CA14 by phenol red dye based stopped flow CO2 hydration assay; conditions: filed as activator; method in brief: as §1
# Carbonic anhydrase 14 (Homo sapiens), sequence (Q9ULX7 whole entry): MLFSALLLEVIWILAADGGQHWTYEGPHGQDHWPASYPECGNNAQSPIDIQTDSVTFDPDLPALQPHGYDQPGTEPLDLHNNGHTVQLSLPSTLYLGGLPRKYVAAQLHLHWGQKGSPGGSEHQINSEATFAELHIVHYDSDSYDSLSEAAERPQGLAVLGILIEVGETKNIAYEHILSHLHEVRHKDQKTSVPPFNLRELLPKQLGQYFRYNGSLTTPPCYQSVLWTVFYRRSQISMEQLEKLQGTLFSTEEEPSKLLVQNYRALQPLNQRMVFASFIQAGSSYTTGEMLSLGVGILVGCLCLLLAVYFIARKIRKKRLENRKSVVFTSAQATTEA
# [15] = target: Carbonic anhydrase 7 (Homo sapiens) (UniProt P43166); experiment: Binding affinity to human CA7 by phenol red dye based stopped flow CO2 hydration assay; conditions: filed as activator; method in brief: as §1
# Carbonic anhydrase 7 (Homo sapiens), sequence (P43166 whole entry): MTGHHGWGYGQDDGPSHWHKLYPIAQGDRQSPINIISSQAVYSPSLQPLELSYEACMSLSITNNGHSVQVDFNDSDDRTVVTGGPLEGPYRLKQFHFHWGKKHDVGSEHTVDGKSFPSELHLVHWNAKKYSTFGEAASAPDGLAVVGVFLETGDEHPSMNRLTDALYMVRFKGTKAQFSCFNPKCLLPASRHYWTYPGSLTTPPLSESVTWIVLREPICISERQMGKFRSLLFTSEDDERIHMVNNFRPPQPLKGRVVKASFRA
# Mus musculus [16] = experiment: Pro-cognitive activity in C57Bl6 mouse assessed as attenuation of long-term memory deficit by measuring increase in exploration time for novel juvenile at 25 nmol/uL, icv measured after 48 hrs by novel object recognition test; assay type: functional, organism-based
# Method in brief: (§3)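 Male adult C57Bl6 mice (8–9 weeks), lateral-ventricle cannula implanted 7 days earlier. Social recognition: 10-min habituation to arena with two empty cups; 24 h later 10-min acquisition with an unfamiliar juvenile (3–4 weeks) under one wire cup. Immediately after, 5 µL i.c.v. infusion at 1 µL/min. Retention at 48 h with familiar and novel juvenile; percentage time exploring each cup (snout-to-cup contact).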
# Mus musculus [17] = experiment: Pro-cognitive activity in C57Bl6 mouse assessed as attenuation of long-term memory deficit by measuring increase in exploration time for novel object by measuring discrimination index at 50 nmol/uL, icv measured after 24 hrs by novel object recognition test; assay type: functional
# Method in brief: (§4)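 Novel object recognition in adult male C57Bl6 mice. Habituation was 10 min in an empty arena. Twenty-four hours later, mice explored two identical objects for 5 min, then received an immediate 5 µL lateral-ventricle infusion at 1 µL/min. A 5-min retention test with one familiar and one novel object followed 24 h later. Scores were % exploration time and DI = (tN−tF)/(tN+tF).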
# Mus musculus [18] = experiment: Pro-cognitive activity in C57Bl6 mouse assessed as attenuation of long-term memory deficit by measuring increase in exploration time for novel object at 25 nmol/uL, icv measured after 24 hrs by novel object recognition test; assay type: functional, organism-based; method in brief: as §4
# Mus musculus [19] = experiment: Ex vivo activation of C57Bl6 mouse hippocampus homogenate CA assessed as increase in protein activity at 50 nmol/uL, icv measured after 30 mins by stopped flow spectrophotometric method; assay type: functional, organism-based
# Method in brief: (§5)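 Adult male C57Bl6 mice with lateral-ventricle cannulae received 5 µL at 1 µL/min. After 30 min, cortex and hippocampus were dissected on ice, homogenised in 20 mM Hepes pH 7.5 and spun at 20000g for 30 min. Stopped-flow CO2 hydration used 0.2 mM phenol red (557 nm), 20 mM NaClO4, 20°C and 1.7–17 mM CO2. Activity is expressed as % of vehicle mean; 6 mice/group.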
# Mus musculus [20] = experiment: Pro-cognitive activity in C57Bl6 mouse assessed as attenuation of long-term memory deficit by measuring increase in exploration time for novel juvenile by measuring discrimination index at 25 nmol/uL, icv measured after 48 hrs by novel object recognition test; assay type: functional
# Method in brief: (§6)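 Social recognition in adult male C57Bl6 mice with intracerebroventricular cannulae. Habituation was 10 min with two empty cups. Twenty-four hours later, a novel 3–4-week-old juvenile was placed under one cup for 10 min of exploration, followed immediately by a 5 µL infusion at 1 µL/min. Retention 48 h later offered familiar versus novel juvenile, scoring snout-to-cup contact. DI = (tN−tF)/(tN+tF).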
# [21] = target: T1, Amine oxidase [flavin-containing] A (Homo sapiens, UniProt P21397); experiment: Inhibition of human recombinant MAO-A assessed as inhibition of 4-hydroxyquinoline formation using kynuramine as substrate by fluorescence spectrophotometry analysis
# T1 sequence (P21397 whole entry): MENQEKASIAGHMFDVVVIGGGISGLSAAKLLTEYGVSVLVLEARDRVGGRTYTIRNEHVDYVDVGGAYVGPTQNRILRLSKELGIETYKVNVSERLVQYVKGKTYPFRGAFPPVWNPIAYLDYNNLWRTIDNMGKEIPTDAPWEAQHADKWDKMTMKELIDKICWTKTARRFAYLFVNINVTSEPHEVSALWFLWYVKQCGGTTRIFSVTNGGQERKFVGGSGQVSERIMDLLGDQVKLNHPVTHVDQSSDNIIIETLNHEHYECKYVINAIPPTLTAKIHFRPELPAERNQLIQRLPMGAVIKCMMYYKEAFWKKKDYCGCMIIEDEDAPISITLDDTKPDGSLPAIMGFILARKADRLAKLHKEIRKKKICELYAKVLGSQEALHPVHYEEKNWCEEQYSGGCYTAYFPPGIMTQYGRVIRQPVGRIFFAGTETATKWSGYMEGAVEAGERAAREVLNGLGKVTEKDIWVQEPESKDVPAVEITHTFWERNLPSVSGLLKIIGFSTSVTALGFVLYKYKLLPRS
# Method in brief: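 Recombinant human MAO-A with kynuramine as substrate. The 4-hydroxyquinoline product was quantified by fluorescence spectrophotometry, and IC50 values were determined.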
# Mus musculus [22] = experiment: Pro-cognitive activity in C57Bl6 mouse assessed as attenuation of long-term memory deficit by measuring increase in exploration time for novel object at 50 nmol/uL, icv measured after 24 hrs by novel object recognition test; assay type: functional, organism-based
# Method in brief: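 Male adult C57Bl6 mice (8–9 weeks), lateral-ventricle cannula implanted one week before. 10-min habituation to empty open-field arena; 24 h later, 5-min acquisition with two identical objects, followed immediately by 5 µL i.c.v. infusion at 1 µL/min. 5-min retention test 24 h after acquisition with one familiar and one novel object; percentage exploration time per object, two-way ANOVA with Bonferroni.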
# Mus musculus [23] = experiment: Pro-cognitive activity in C57Bl6 mouse assessed as attenuation of long-term memory deficit by measuring increase in exploration time for novel juvenile by measuring discrimination index at 50 nmol/uL, icv measured after 48 hrs by novel object recognition test; assay type: functional; method in brief: as §6
# Mus musculus [24] = experiment: Pro-cognitive activity in C57Bl6 mouse assessed as attenuation of long-term memory deficit by measuring increase in exploration time for novel juvenile at 50 nmol/uL, icv measured after 48 hrs by novel object recognition test; assay type: functional, organism-based; method in brief: as §3
# Mus musculus [25] = experiment: Pro-cognitive activity in C57Bl6 mouse assessed as attenuation of long-term memory deficit by measuring increase in exploration time for novel object by measuring discrimination index at 25 nmol/uL, icv measured after 48 hrs by novel object recognition test; assay type: functional
# Mus musculus [26] = experiment: Ex vivo activation of C57Bl6 mouse cortex homogenate CA assessed as increase in protein activity at 50 nmol/uL, icv measured after 30 mins by stopped flow spectrophotometric method; assay type: functional, organism-based; method in brief: as §5
# Carbonic anhydrase 6 (Homo sapiens), sequence (P23280 whole entry, canonical isoform): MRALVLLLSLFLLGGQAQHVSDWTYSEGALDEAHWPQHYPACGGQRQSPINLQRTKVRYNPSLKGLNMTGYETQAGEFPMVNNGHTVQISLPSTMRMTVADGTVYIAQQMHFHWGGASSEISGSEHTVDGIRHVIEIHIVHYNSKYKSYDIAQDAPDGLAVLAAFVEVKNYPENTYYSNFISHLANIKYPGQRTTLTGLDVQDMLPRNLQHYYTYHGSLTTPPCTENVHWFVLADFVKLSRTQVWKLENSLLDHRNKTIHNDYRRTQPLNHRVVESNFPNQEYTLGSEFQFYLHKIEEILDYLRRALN
Compound,Activity [2],Ka [4] [µM],Ka [5] [µM],Ka [6] [µM],Activity [7],Ka [8] [µM],Ka [9] [µM],Ka [10] [µM],Ka [13] [µM],Ka [14] [µM],Ka [15] [µM],also measured
CC(N)Cc1ccccc1 (stereo not given) [AMPHETAMINE],Toxic,0.094,24.1,> 150,Toxic,2.56,0.64,0.81,87.7,9.15,0.91,Ka [1]: > 150 µM; Ka [3]: > 150 µM; Ka [11]: > 150 µM; Activity [12]: Toxic
CC(N)C[Se]c1ccccc1 (stereo not given),Non-Toxic,8.6,58.6,> 100,Non-Toxic,26.3,59.5,14.7,14.3,9.9,20.6,Ka ([1]; filed as activator): 57.2 µM; Activity (Mus musculus [16]): inactive; Activity_index (Mus musculus [17]): 0.206; Ka ([3]; filed as activator): 49.6 µM; Activity (Mus musculus [18]): inactive; Activity (Mus musculus [19]): Active; Activity_index (Mus musculus [20]): 0.011; IC50 [21]: 9.79 µM; Activity (Mus musculus [22]): Active; Activity_index (Mus musculus [23]): 0.156; Activity (Mus musculus [24]): Active; Ka ([11]; filed as activator): 9.9 µM; Activity_index (Mus musculus [25]): 0.006; Activity (Mus musculus [26]): Active
